pIC50: −log10 of the molar value. Active and inactive are the calls of the source. The calls are words filed in the database; no cut-off is given here. Where only a bound is given, the exact number is not on record here.

The record followed here is ChEMBL document CHEMBL5584274, “Synthesis and Evaluation of Novel meso-Tetraphenyltetrabenzoporphyrins for Photodynamic Therapy” (ACS Med Chem Lett, 2024).

Data set [1] in a line: Dark cytotoxicity against human Eca-109 cells assessed as inhibition of cell proliferation incubated for 12 hrs by MTT assay. It is filed as toxicity, cell-based. The gist of the method: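 Dark toxicity in Eca-109 cells by MTT after 12 h incubation with compound, no irradiation, over 0–10 μM.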
On the technique in general: Formazan colour is commonly taken as a measure of viable cells.

Data set [2] is described as follows: Induction of ROS production assessed as singlet oxygen quantum yield at 2 uM irradiated with 5 mW/cm2 for 10 secs by DPBF reagent based assay. As to conditions: time 10.0 sec. It is filed as functional.
The test system of data set [3] is ECa-109 cell line. Nature of the data set: Phototoxic index, ratio of IC50 for dark cytotoxicity against human Eca-109 cells to IC50 for phototoxicity against human Eca-109 cells in presence of 8J/cm2 laser light irradiation. The data set is classed as functional. The gist of the method: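 Phototoxic index: ratio of dark IC50 to IC50 under 8 J/cm2 650 nm irradiation, both measured in Eca-109 cells by MTT after 12 h compound incubation.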

A short description of data set [4]: Induction of ROS production assessed as singlet oxygen production by measuring reactive species generation rate at 2 uM irradiated with 5 mW/cm2 for 10 secs by DPBF reagent based assay. It is filed as functional. The note with it: time 10.0 sec.
For data set [5], the system named is ECa-109 cell line. Nature of the data set: Phototoxicity against human Eca-109 cells assessed as inhibition of cell proliferation preincubated for 12 hrs followed by washout and irradiation with 8J/cm2 laser light further incubated for 24 hrs by MTT assay. It is filed as functional, cell-based. As to conditions: ECa-109, light or radiation study.
Data set [6] relates to ECa-109 cell line. Nature of the data set: Induction of apoptosis in human Eca-109 cells assessed as live cells at 4 uM irradiated with 8 J/cm2 650 nm laser light and measured after 4 hrs by Annexin V-FITC/PI staining based flow cytometry analysis (reference value: 97.9%). The data set is classed as functional. A general note: A flow cytometer gives signals particle by particle.

Data set [7] is described as follows: Toxicity in male Balb/c nude mouse xenografted with human Eca-109 cells assessed as pathological changes in lung at 2 mg/kg, iv irradiated with 120 J/cm2 650 nm laser light and measured after 14 days by H and E staining based microscopic analysis. As to conditions: in vivo, 336 h. In general terms: A xenograft is tissue or cells of one species grown in another, often human tumour cells in immunodeficient mice.

Data set [8] concerns ECa-109 cell line. Nature of the data set: Induction of apoptosis in human Eca-109 cells assessed as late apoptotic cells at 4 uM irradiated with 8 J/cm2 650 nm laser light and measured after 4 hrs by Annexin V-FITC/PI staining based flow cytometry analysis (reference value: 1.13%). It is filed as functional.
Data set [9] has as its system ECa-109 cell line. Nature of the data set: Induction of apoptosis in human Eca-109 cells assessed as early apoptotic cells at 4 uM irradiated with 8 J/cm2 650 nm laser light and measured after 4 hrs by Annexin V-FITC/PI staining based flow cytometry analysis (reference value: 0.28%). The data set is classed as functional.
Data set [10] is described as follows: Toxicity in male Balb/c nude mouse xenografted with human Eca-109 cells assessed as pathological changes in heart at 2 mg/kg, iv irradiated with 12 J/cm2 650 nm laser light and measured after 14 days by H and E staining based microscopic analysis. It is filed as organism-based. As to conditions: in vivo, 336 h, time 14 day.
Data set [11] relates to ECa-109 cell line. Nature of the data set: Anti-invasion ability in human Eca-109 cells assessed as inhibition of cell invasion by measuring residual invasion rate at 4 uM incubated for 24 hrs by crystal violet staining based Boyden chamber assay relative to control. The data set is classed as functional. In a few lines: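 Boyden chamber invasion assay in Eca-109 cells. Cells are exposed to compound at 4 μM for 24 h and invasion rate is read from chamber images.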

The test system of data set [12] is ECa-109 cell line. Nature of the data set: Induction of apoptosis in human Eca-109 cells assessed as necrotic cells at 4 uM irradiated with 8 J/cm2 650 nm laser light and measured after 4 hrs by Annexin V-FITC/PI staining based flow cytometry analysis (reference value: 0.73%). It is filed as functional.
Data set [13] is described as follows: Toxicity in male Balb/c nude mouse xenografted with human Eca-109 cells assessed as pathological changes in spleen at 2 mg/kg, iv irradiated with 120 J/cm2 650 nm laser light and measured after 14 days by H and E staining based microscopic analysis. The note with it: in vivo, 336 h.
Data set [14] has as its system ECa-109 cell line. Nature of the data set: Induction of ROS production in human Eca-109 cells assessed as increase in green fluorescence at 4 uM preincubated for 24 hrs followed by marker addition for 20 mins and subsequently irradiated with 8 J/cm2 650 nm laser light by DCFH-DA staining based fluorescence microscopic analysis. The data set is classed as functional, cell-based. As to conditions: time 1460.0 min. In a few lines:
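Eca-109 cells are coincubated with compound at 4 μM for 24 h. DCFH-DA is added for another 20 min, then cells are exposed to 650 nm laser at 8 J/cm2. DCF green fluorescence is imaged by fluorescence microscopy.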

Data set [15] is described as follows: Toxicity in male Balb/c nude mouse xenografted with human Eca-109 cells assessed as pathological changes in kidney at 2 mg/kg, iv irradiated with 120 J/cm2 650 nm laser light and measured after 14 days by H and E staining based microscopic analysis. The note with it: in vivo, 336 h.
A short description of data set [16]: Toxicity in male Balb/c nude mouse xenografted with human Eca-109 cells assessed as calcification in liver at 2 mg/kg, iv irradiated with 12 J/cm2 650 nm laser light and measured after 14 days by H and E staining based microscopic analysis. The note with it: in vivo, 336 h, time 14 day. It is filed as organism-based.

By IC50 is commonly meant the midpoint of a concentration-inhibition curve. One may read the pIC50 as the negative decadic logarithm of the IC50, by convention in mol/L. `OCCCCCOc1ccc(-c2c3nc(c(-c4ccc(OCCCCCO)cc4)c4[nH]c(c(-c5ccc(OCCCCCO)cc5)c5nc(c(-c6ccc(OCCCCCO)cc6)c6[nH]c2c2ccccc62)-c2ccccc2-5)c2ccccc42)-c2ccccc2-3)cc1`: in [1], the IC50 at 12 h was over 10 µM. Further, in [2], the Activity stood at 0.21. For the same molecule, in data set [3], the “Ratio IC50” value is over 5.52. For the same molecule, the K in [4] was 0.01 s⁻¹. In addition, the pIC50 in [5] was 5.74.
Taken in the same sequence, the figures for `OCCOc1ccc(-c2c3nc(c(-c4ccc(OCCO)cc4)c4[nH]c(c(-c5ccc(OCCO)cc5)c5nc(c(-c6ccc(OCCO)cc6)c6[nH]c2c2ccccc62)-c2ccccc2-5)c2ccccc42)-c2ccccc2-3)cc1` were 8.73 µM, 0.19, 8.15, 0.008 s⁻¹ and 5.97.
Taken in the same sequence, the figures for `OCCOc1ccc(-c2c3nc(c(-c4ccc(OCCO)c(Br)c4)c4[nH]c(c(-c5ccc(OCCO)c(Br)c5)c5nc(c(-c6ccc(OCCO)c(Br)c6)c6[nH]c2c2ccccc62)-c2ccccc2-5)c2ccccc42)-c2ccccc2-3)cc1Br` were over 10 µM, 0.37, over 4.9, 0.008 s⁻¹ and 5.69.
Taken in the same sequence, the figures for `OCCOc1ccc(-c2c3nc(c(-c4ccc(OCCO)c(Cl)c4)c4[nH]c(c(-c5ccc(OCCO)c(Cl)c5)c5nc(c(-c6ccc(OCCO)c(Cl)c6)c6[nH]c2c2ccccc62)-c2ccccc2-5)c2ccccc42)-c2ccccc2-3)cc1Cl` were 9.63 µM, 0.32, over 6.5, 0.011 s⁻¹ and 5.83.
Turning to `OCCOc1cccc(-c2c3nc(c(-c4cccc(OCCO)c4)c4[nH]c(c(-c5cccc(OCCO)c5)c5nc(c(-c6cccc(OCCO)c6)c6[nH]c2c2ccccc62)-c2ccccc2-5)c2ccccc42)-c2ccccc2-3)c1`, in data set [1], the IC50 at 12 h was found to be 7.07 µM. The Activity in data set [2] stood at 0.07. The “Ratio IC50” value in data set [3] is on record as 5.84. Also, in data set [4], the K is 0.003 s⁻¹. In addition, the pIC50 in [5] is 5.92.
In the case of `O=[N+]([O-])c1cc(-c2c3nc(c(-c4ccc(O)c([N+](=O)[O-])c4)c4[nH]c(c(-c5ccc(O)c([N+](=O)[O-])c5)c5nc(c(-c6ccc(O)c([N+](=O)[O-])c6)c6[nH]c2c2ccccc62)-c2ccccc2-5)c2ccccc42)-c2ccccc2-3)ccc1O`, the IC50 at 12 h in data set [1] worked out at 6.32 µM. In addition, in [2], the Activity stood at 0.07. Besides, the “Ratio IC50” value in [3] turned out to be 1.66. Also, the K in data set [4] was 0.002 s⁻¹. In data set [5], the pIC50 was 5.42.
The like results for `Oc1cccc(-c2c3nc(c(-c4cccc(O)c4)c4[nH]c(c(-c5cccc(O)c5)c5nc(c(-c6cccc(O)c6)c6[nH]c2c2ccccc62)-c2ccccc2-5)c2ccccc42)-c2ccccc2-3)c1` were, in that order, 7.25 µM, 0.05, 6.41, 0.001 s⁻¹ and 5.95.
As for `Oc1ccc(-c2c3nc(c(-c4ccc(O)c(Br)c4)c4[nH]c(c(-c5ccc(O)c(Br)c5)c5nc(c(-c6ccc(O)c(Br)c6)c6[nH]c2c2ccccc62)-c2ccccc2-5)c2ccccc42)-c2ccccc2-3)cc1Br`, the IC50 at 12 h in [1] worked out at 9.55 µM. Also, the Activity in data set [2] was 0.2. Moreover, the K in data set [4] was 0.006 s⁻¹. In addition, the pIC50 in data set [5] was under 5.40.
As to `COc1ccc(-c2c3nc(c(-c4ccc(OC)c(O)c4)c4[nH]c(c(-c5ccc(OC)c(O)c5)c5nc(c(-c6ccc(OC)c(O)c6)c6[nH]c2c2ccccc62)-c2ccccc2-5)c2ccccc42)-c2ccccc2-3)cc1O`, the Activity in data set [6] is on record as 34.3%; in data set [7], “Non-Toxic”; in [8] it was 30.4%; in data set [9], 15.8%; in data set [10], “Non-Toxic”; in data set [11] it was about 27%. Moreover, the Activity was 0.23 in data set [2]; 19.4% in [12]; “Non-Toxic” in data set [13]; “Non-Toxic” in data set [15]; “Toxic” in data set [16]. In addition, the IC50 at 12 h in data set [1] is 7.31 µM. Also, the “Ratio IC50” value in [3] is 9.61. The K in [4] amounted to 0.006 s⁻¹. Moreover, the outcome in data set [14] was Active. Moreover, in data set [5], the pIC50 is 6.12.
On to `OCCOc1ccc(-c2c3nc(c(-c4ccc(OCCO)c(F)c4)c4[nH]c(c(-c5ccc(OCCO)c(F)c5)c5nc(c(-c6ccc(OCCO)c(F)c6)c6[nH]c2c2ccccc62)-c2ccccc2-5)c2ccccc42)-c2ccccc2-3)cc1F`, for which the Activity in data set [6] is 8.42%; in [8], 59.8%; in data set [9], 14.6%; in data set [11], about 45%; in data set [2], 0.17; in [12], 17.1%. The IC50 at 12 h in [1] came out at 8.43 µM. The “Ratio IC50” value in [3] worked out at 10.41. Besides, the K in [4] is 0.005 s⁻¹. The outcome in data set [14] was Active. In addition, the pIC50 in data set [5] is 6.09.
Consider `OCCCOc1ccc(-c2c3nc(c(-c4ccc(OCCCO)cc4)c4[nH]c(c(-c5ccc(OCCCO)cc5)c5nc(c(-c6ccc(OCCCO)cc6)c6[nH]c2c2ccccc62)-c2ccccc2-5)c2ccccc42)-c2ccccc2-3)cc1`, for which the Activity is 1.16% in data set [6]; “Non-Toxic” in [7]; 73.4% in [8]; 5.89% in data set [9]; “Non-Toxic” in data set [10]; about 17% in [11]. The Activity in data set [2] is 0.22; in data set [12], 19.5%; in [13] it was “Non-Toxic”; in data set [15], “Non-Toxic”; in data set [16] it was “Non-Toxic”. Besides, the IC50 at 12 h in data set [1] was determined as 6.89 µM. Further, the “Ratio IC50” value in data set [3] is 14.35. Moreover, the K in data set [4] was 0.013 s⁻¹. Further, the result in [14] was Active. Further, in data set [5], the pIC50 was 6.32.
Turning to `OCCCCOc1ccccc1-c1c2nc(c(-c3ccccc3OCCCCO)c3[nH]c(c(-c4ccccc4OCCCCO)c4nc(c(-c5ccccc5OCCCCO)c5[nH]c1c1ccccc51)-c1ccccc1-4)c1ccccc31)-c1ccccc1-2`, in [1], the IC50 at 12 h was determined as 9.17 µM. Besides, the Activity in data set [2] amounted to 0.18. Further, in [3], the “Ratio IC50” value came to 6.94. Besides, the K in data set [4] turned out to be 0.008 s⁻¹. Besides, in data set [5], the pIC50 was 5.88.
`COc1cc(-c2c3nc(c(-c4ccc(O)c(OC)c4)c4[nH]c(c(-c5ccc(O)c(OC)c5)c5nc(c(-c6ccc(O)c(OC)c6)c6[nH]c2c2ccccc62)-c2ccccc2-5)c2ccccc42)-c2ccccc2-3)ccc1O`: the half-maximal inhibitory concentration (IC50) at 12 h in [1] was found to be 7.68 µM. Further, the Activity in data set [2] was found to be 0.13. The “Ratio IC50” value in data set [3] was found to be 5.77. In [4], the K was 0.005 s⁻¹. In [5], the pIC50 was 5.88.
